Source: publication PMC3158287 (Nature chemical biology, 2011)
Residue numbers refer to the chain shown, from its start. Where two headings read alike, the source gives them in different places.

Assays:
OSBP^V582M = biological target: T1, OSBP^V582M (Homo sapiens, UniProt P22059, V582M); assay: [3H]25-OHC binding assay, OSBP V582M mutant
T1 sequence (P22059 1-807 V582M): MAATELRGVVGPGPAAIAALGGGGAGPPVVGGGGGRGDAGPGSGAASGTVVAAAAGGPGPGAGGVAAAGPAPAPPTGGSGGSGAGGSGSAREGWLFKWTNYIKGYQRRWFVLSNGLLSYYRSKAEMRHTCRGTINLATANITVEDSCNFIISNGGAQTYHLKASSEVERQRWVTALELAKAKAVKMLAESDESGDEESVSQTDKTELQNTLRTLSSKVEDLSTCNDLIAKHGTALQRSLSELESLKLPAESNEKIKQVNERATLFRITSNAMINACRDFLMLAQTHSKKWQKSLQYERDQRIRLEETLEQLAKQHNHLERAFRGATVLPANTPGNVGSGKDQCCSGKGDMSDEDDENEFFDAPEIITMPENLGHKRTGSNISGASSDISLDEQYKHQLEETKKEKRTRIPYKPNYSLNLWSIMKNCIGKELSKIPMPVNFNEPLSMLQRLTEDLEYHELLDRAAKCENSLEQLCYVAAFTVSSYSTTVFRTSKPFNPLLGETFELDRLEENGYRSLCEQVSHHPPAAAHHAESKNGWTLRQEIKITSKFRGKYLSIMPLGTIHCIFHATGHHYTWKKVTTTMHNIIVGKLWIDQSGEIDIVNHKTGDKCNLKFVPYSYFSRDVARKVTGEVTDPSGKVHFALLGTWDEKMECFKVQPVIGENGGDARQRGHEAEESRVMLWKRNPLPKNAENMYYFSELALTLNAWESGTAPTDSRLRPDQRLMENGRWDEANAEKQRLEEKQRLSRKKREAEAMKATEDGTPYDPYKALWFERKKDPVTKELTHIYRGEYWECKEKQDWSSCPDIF

[1] = test system: HeLa cells overexpressing ORP4L; assay: Overexpression-viability assay, ORP4L-Myc-His; type: cell-based, human; conditions: 48 h, versus lacZ
OSBP^M446W = biological target: T2, OSBP^M446W (Homo sapiens, UniProt P22059, M446W); assay: [3H]25-OHC binding assay, OSBP M446W mutant
T2 sequence (P22059 1-807 M446W): T1 sequence (P22059 1-807 V582M) with M446W, M582V

OSBP = biological target: T3, OSBP (Homo sapiens, UniProt P22059); assay: OSBP protein levels by western blotting; type: cell-based; conditions: HCT-116 cells
T3 sequence (P22059 1-807): T1 sequence (P22059 1-807 V582M) with M582V
In short: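 HCT-116 cells were treated with test compound at 50 nM or 10 nM over a time course including 24 h. Some samples also received proteasome inhibitor MG-132 or lactacystin. OSBP was measured by western blotting with polyclonal rabbit anti-OSBP (N-terminus) antibody. Data are n = 3, compared with vehicle-treated cells by two-tailed Student's t-test.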

human cancer cell lines = conditions: cited from earlier work

Structure (SMILES)	Ki (OSBP^V582M; read-out: Ki, OSBP^V582M, competition with [3H]25-OHC, mean ± s.d.) [nM]	Desensitization factor by ORP4L overexpression (relative GI30) [1]	Ki (OSBP^M446W; read-out: Ki, OSBP^M446W, competition with [3H]25-OHC, mean ± s.d.) [nM]	Reduction in OSBP protein levels (OSBP; 10 nM, 24 h)	GI50 (half-maximal inhibitory concentration) (human cancer cell lines)	Ki (OSBP^V582M) [nM]	Ki (OSBP^M446W) [nM]	Effect on OSBP levels (compound alone) (OSBP; 25-OHC 10 μM)
COc1ccc(C(=O)O[C@H]2[C@H](O[C@@H]3[C@@H](OC(C)=O)[C@H](O[C@H]4C[C@H]5[C@@H]6CC=C7C[C@@H](O)CC[C@]7(C)[C@H]6CC[C@]5(C)[C@@]4(O)[C@H](C)C(=O)CCC(C)C)OC[C@@H]3O)OC[C@@H](O)[C@@H]2O)cc1 [OSW-1]	46	2–5	18	approximately 75%	nanomolar range			
CC(C)=CCC/C(C)=C/Cc1c(O)cc(/C=C/c2cc(O)c3c(c2)C[C@@H]2C(C)(C)[C@H](O)[C@H](O)C[C@@]2(C)O3)cc1O [schweinfurthin A]		2–5			nanomolar range	37	60	no effect
